Test results: ChEMBL document CHEMBL1955766, “Structure guided development of novel thymidine mimetics targeting Pseudomonas aeruginosa thymidylate kinase: from hit to lead generation” (J Med Chem, 2012)

Experiments:
[1] = tested on: Pseudomonas aeruginosa; test: Antibacterial activity against Pseudomonas aeruginosa PAO1; type: functional
[2] = tested on: Pseudomonas aeruginosa; test: Antibacterial activity against […], MexXY, MeyZ efflux pump- knock out Pseudomonas aeruginosa PAO280; type: functional
[3] = Inhibition of Pseudomonas aeruginosa thymidylate kinase expressed in Escherichia coli BL21 (DE3) cells assessed as phosphorylation of dTMP to dTDP after 20 mins by spectrophotometric analysis
Outline: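 PaTMK from pET15b in E. coli BL21 DE3, purified by HisTrap and Superdex 200, used at 40 nM. dTDP formation was coupled via PK/LDH/NDP kinase to NADH oxidation (A340) over 20 min at 25 °C.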

[4] = Selectivity ratio of IC50 for human thymidylate kinase to IC50 for Pseudomonas aeruginosa thymidylate kinase
Outline: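 Compound tested at 0.39–200 μM. Reaction 2 min at room temperature, then ADP detection reagents 30 min. Fluorescence read at ex 485/em 535 nm, corrected using 5 μM ADP interference controls and no-enzyme controls. Result is the ratio against the PaTMK coupled-assay IC50.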

[5] = target: T1, Thymidylate kinase (Homo sapiens) (UniProt P23919); test: Inhibition of human thymidylate kinase using dTMP as substrate at 200 uM after 30 mins by fluorescence analysis
T1 sequence (whole entry): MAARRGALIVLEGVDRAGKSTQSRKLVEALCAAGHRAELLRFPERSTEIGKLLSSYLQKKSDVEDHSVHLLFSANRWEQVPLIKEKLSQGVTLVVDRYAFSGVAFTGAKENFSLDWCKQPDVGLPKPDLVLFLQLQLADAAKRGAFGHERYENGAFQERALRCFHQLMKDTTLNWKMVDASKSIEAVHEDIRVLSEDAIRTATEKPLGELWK
Outline: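 Inhibitor range 0.39–200 μM. Reaction runs 2 min at room temperature, then ADP-detection reagents for 30 min. Read-out is fluorescence at ex 485/em 535 nm. Percent inhibition is corrected using no-enzyme and 5 μM ADP interference controls.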

[6] = target: T2, Thymidylate kinase (Homo sapiens, UniProt P23919); test: Inhibition of human thymidylate kinase using dTMP as substrate after 30 mins by fluorescence analysis
T2 sequence (P23919 whole entry): T1 sequence (whole entry)

[7] = tested on: BL21-DE3; test: Ratio of dFTM IC50 to compound IC50 for Pseudomonas aeruginosa thymidylate kinase expressed in Escherichia coli BL21 (DE3) cells assessed as phosphorylation of TMP to dTDP after 20 mins by spectrophotometric analysis
Outline: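 His-tagged P. aeruginosa TMK expressed in E. coli BL21(DE3) and purified (Ni affinity, gel filtration). TMK diluted in buffer; 40 nM enzyme. Coupled PK/LDH/NDP kinase read-out: 2 mM ATP, 54 μM TMP, 2 mM PEP, 0.22 mM NADH, 40 mM HEPES pH 8.0, 80 mM KCl, 1.6 mM MgCl2. A340 decrease followed 20 min at 25 °C. Twenty 1.67-fold dilutions from 200 or 100 μM final. Initial rates relative to EDTA and enzyme-alone controls. IC50 ratio versus reference inhibitor.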

SMILES	MIC [1] [µg/mL]	MIC [2] [µg/mL]	IC50 [3] [nM]	Ratio IC50 [4]	inhibition [5] [%]	IC50 [6] [nM]	Ratio IC50 [7]
Cn1c(=O)[nH]c2ncc(-c3cccc(C(=O)NCC#N)c3)cc21	> 256	> 256	2100	–	–	–	–
Cl.Cn1c(=O)[nH]c2ncc(-c3cccc(C(=O)NCCCc4cccc(CN)c4)c3)cc21	> 256	> 256	2200	–	–	–	–
Cn1c(=O)[nH]c2ncc(-c3ccc(O)cc3)cc21	> 256	> 256	21000	–	–	–	–
Cn1c(=O)[nH]c2ncc(-c3cccc(C(=O)NCCc4nc5ccccc5[nH]4)c3)cc21	> 256	> 256	3000	–	–	–	–
Cn1c(=O)[nH]c2ncc(-c3cccc(C(=O)NCCCc4ccccc4)c3)cc21	> 256	> 256	120	> 1000	43	> 200000	–
Cn1c(=O)[nH]c2ncc(-c3ccncc3)cc21	> 256	> 256	152000	–	–	–	–
Cn1c(=O)[nH]c2ncc(-c3cccc(C(=O)NCC(Cc4ccccc4)C(=O)O)c3)cc21 (racemic)	> 256	> 256	250	–	–	–	–
Cn1c(=O)[nH]c2ncc(-c3cccc(C(=O)NCCC(=O)O)c3)cc21	> 256	> 256	2600	–	–	–	–
Cn1c(=O)[nH]c2ncc(-c3cccc(CO)c3)cc21	> 256	> 256	37000	–	–	–	–
Cl.Cn1c(=O)[nH]c2ncc(-c3cccc(C(=O)NCCCc4ccc(CN)cc4)c3)cc21	> 256	> 256	3200	–	–	–	–
Cn1c(=O)[nH]c2ncc(-c3cccc(C(N)=O)c3)cc21	> 256	> 256	–	–	12	> 200000	60
Cn1c(=O)[nH]c2ncc(-c3cncnc3)cc21	> 256	> 256	> 200000	–	–	–	–
CN(C)C(=O)c1cccc(-c2cnc3[nH]c(=O)n(C)c3c2)c1	> 256	> 256	104000	–	–	–	–
Cn1c(=O)[nH]c2ncc(-c3ccc(C(N)=O)cc3)cc21	> 256	> 256	> 200000	–	–	–	–
Cn1c(=O)[nH]c2ncc(-c3cccc(C(=O)NCCCc4cccnc4)c3)cc21	> 256	> 256	510	–	–	–	–
Cn1c(=O)[nH]c2ncc(-c3cccc(C(=O)NCCc4c[nH]cn4)c3)cc21	> 256	> 256	2300	–	–	–	–
Cn1c(=O)[nH]c2ncc(-c3cccc(C(=O)NCCCc4ccc(C(F)(F)F)cc4)c3)cc21	> 256	> 256	160	> 1000	55	124000	–
Cn1c(=O)[nH]c2ncc(-c3cccc(C(=O)NCCCc4ccc(F)cc4)c3)cc21	> 256	> 256	120	> 1000	58	123000	–
Cn1c(=O)[nH]c2ncc(-c3cccc(C(=O)NCC(=O)O)c3)cc21	> 256	> 256	880	–	–	–	–
Cn1c(=O)[nH]c2ncc(-c3cccnc3)cc21	> 256	> 256	66000	–	–	–	–
Cn1c(=O)[nH]c2ncc(-c3cccc(C(=O)NCc4nc5ccccc5[nH]4)c3)cc21	> 256	> 256	68000	–	–	–	–
Cn1c(=O)[nH]c2ncc(-c3cccc(C(=O)NCCCc4c[nH]c5ccccc45)c3)cc21	> 256	> 256	200	–	–	–	–
Cn1c(=O)[nH]c2ncc(-c3cccc(C(=O)NCc4ccccc4)c3)cc21	> 256	> 256	1000	–	–	–	–
CC(=O)c1cccc(-c2cnc3[nH]c(=O)n(C)c3c2)c1	> 256	> 256	13000	–	–	–	–
Cn1c(=O)[nH]c2ncc(-c3cccc(O)c3)cc21	> 256	> 256	11000	–	–	–	–
Cn1c(=O)[nH]c2ncc(-c3cccc(C(=O)NCCCC4CCCC4)c3)cc21	> 256	> 256	810	–	–	–	–

SMILES	MIC [1] [µg/mL]	MIC [2] [µg/mL]	IC50 [3] [nM]	Ratio IC50 [4]	inhibition [5] [%]	IC50 [6] [nM]	Ratio IC50 [7]
Cc1cn([C@H]2C[C@H](O)[C@@H](CF)O2)c(=O)[nH]c1=O	> 256	> 256	–	–	–	–	–
Cn1c(=O)[nH]c2ncc(-c3ccccc3)cc21	> 256	> 256	–	–	17	> 200000	–
Cn1c(=O)[nH]c2ncc(-c3cccc(C#N)c3)cc21	> 256	> 256	> 200000	–	–	–	–
CNC(=O)c1cccc(-c2cnc3[nH]c(=O)n(C)c3c2)c1	> 256	> 256	2200	–	–	–	–
Cn1c(=O)[nH]c2ncc(-c3cccc(C(=O)NCCCN4CCOCC4)c3)cc21	> 256	> 256	5800	–	–	–	–
CC(NC(=O)c1cccc(-c2cnc3[nH]c(=O)n(C)c3c2)c1)C(=O)O (centres undefined)	> 256	> 256	5000	–	–	–	–
COC(=O)c1ccccc1CCCNC(=O)c1cccc(-c2cnc3[nH]c(=O)n(C)c3c2)c1	> 256	> 256	370	–	–	–	–
Cn1c(=O)[nH]c2ncc(-c3cccc(N)c3)cc21	> 256	> 256	63000	–	–	–	–
Cn1c(=O)[nH]c2ncc(-c3cccc(S(N)(=O)=O)c3)cc21	> 256	> 256	> 200000	–	–	–	–
Cn1c(=O)[nH]c2ncc(-c3cccc(C(=O)NCCc4ccccc4)c3)cc21	> 256	> 256	2900	–	–	–	–
Cl.Cn1c(=O)[nH]c2ncc(-c3ccc(CN)cc3)cc21	> 256	> 256	4900	–	–	–	–
Cl.Cn1c(=O)[nH]c2ncc(-c3cccc(C(=O)NCCN)c3)cc21	> 256	> 256	3200	–	–	–	–
CC(=O)Nc1cccc(-c2cnc3[nH]c(=O)n(C)c3c2)c1	> 256	> 256	3400	–	–	–	–
Cn1c(=O)[nH]c2ncc(-c3cccc(C(=O)NCC(N)=O)c3)cc21	> 256	> 256	880	–	–	–	–
Cn1c(=O)[nH]c2ncc(-c3cccc(F)c3)cc21	> 256	> 256	> 200000	–	–	–	–
Cn1c(=O)[nH]c2ncc(-c3cccc(C(=O)NCCO)c3)cc21	> 256	> 256	2600	–	–	–	–
Cn1c(=O)[nH]c2ncc(-c3cccc(C(=O)NCCCc4ccccc4C(=O)O)c3)cc21	> 256	> 256	2000	–	–	–	–
Cn1c(=O)[nH]c2ncc(-c3cccc(C(=O)NCCS(=O)(=O)O)c3)cc21	> 256	> 256	1300	–	–	–	–
Cn1c(=O)[nH]c2ncc(-c3cccc(C(=O)NCCCc4ccc(C(=O)O)cc4)c3)cc21	> 256	> 256	2700	–	–	–	–
Cl.Cn1c(=O)[nH]c2ncc(-c3cccc(CN)c3)cc21	> 256	> 256	> 200000	–	–	–	–
Cn1c(=O)[nH]c2ncc(-c3cccc(C(=O)NCCCc4cccc(C(=O)O)c4)c3)cc21	> 256	> 256	2400	–	–	–	–
Cn1c(=O)[nH]c2ncc(-c3cccc(C(=O)NCc4ccccn4)c3)cc21	> 256	> 256	6200	–	–	–	–
Cn1c(=O)[nH]c2ncc(-c3cccc(C(=O)NCCc4ccncc4)c3)cc21	> 256	> 256	2000	–	–	–	–
Cn1c(=O)[nH]c2ncc(-c3cccc(C(=O)NCCCc4c[nH]cn4)c3)cc21	> 256	> 256	990	–	–	–	–
Cn1c(=O)[nH]c2ncc(-c3cccc(C(=O)NC(CCc4ccccc4)C(=O)O)c3)cc21 (racemic)	> 256	> 256	12000	–	–	–	–
